Measured values as given in PubChem BioAssay.
Activity calls are given as the source filed them.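 How the source made its calls, unless noted: active means fluorescence slope higher than the sample average by over 3 SD (cut at about -0.22 in these data, passing the limit was not always enough); inactive means the rest.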

How the values were obtained:
[1] = inhibitors of TNFa-induced NFkB p65 translocation, primary screen, imaging, HUVEC, MLSMR starter and 10KST1 sets (AID 438;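 active means inhibition above 20% together with a positive visual image hit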;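 further: compound added about 3h40 before a 20 min TNFalpha stimulation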;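 on inhibition: signal is the nuclear over cytoplasmic p65 intensity ratio per well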); settings: HUVEC TNFa-induced p65 nuclear translocation; cell count: measured here: nuclei count (cytotoxicity indicator), at 2.08 µM; inhibition: at 2 µM, stronger effect = higher value, 0% TNFa-plus-vehicle, 100% no-TNFa wells
[2] = reduction of polyQ htt aggregates in cells – imaging, exon1htt(103Q)mCFP cells, high-content imaging, primary screen (AID 483;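 active means visual image review flags a hit and inhibition of aggregation exceeds 20%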;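 further: compound exposure lasted 3 days before fixation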;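 on nuclei count: percent of the per-plate median nuclei count of sample wells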); settings: exon1htt(103Q)mCFP cell line, aggregate imaging, at 2 µM; inhibition of aggregation: stronger effect = higher value; nuclei count: measured here: cell count, toxicity
[3] = endothelial E-selectin expression blockers – imaging, HUVEC, immunofluorescence, MLSMR starter and 10KST1 sets, primary screen (AID 487;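 active means visually confirmed hit in the image check and inhibition above 20%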;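 on inhibition: signal is fraction of cell area covered by stained E-selectin grains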;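 on nuclei count: 100% = median nuclei count of all wells on the same plate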); settings: HUVEC TNFalpha-induced E-selectin immunofluorescence imaging, at 2 µM; inhibition: stronger effect = higher value; nuclei count: measured here: cell number, toxicity
[4] = target: Voltage-gated potassium channel subunit beta-2 (Rattus norvegicus) (UniProt P62483); test: inhibitors of rat Kvbeta2 reductase activity – biochemical, NADPH fluorescence, primary screen (AID 622); settings: recombinant KvBeta, 4-cyanobenzaldehyde reduction, at 10 µM, stronger effect = higher value;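 further: slope of raw intensity against log time taken from 70 to 1610 s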
Sequence of Voltage-gated potassium channel subunit beta-2 (Rattus norvegicus) (P62483 whole entry, looked up): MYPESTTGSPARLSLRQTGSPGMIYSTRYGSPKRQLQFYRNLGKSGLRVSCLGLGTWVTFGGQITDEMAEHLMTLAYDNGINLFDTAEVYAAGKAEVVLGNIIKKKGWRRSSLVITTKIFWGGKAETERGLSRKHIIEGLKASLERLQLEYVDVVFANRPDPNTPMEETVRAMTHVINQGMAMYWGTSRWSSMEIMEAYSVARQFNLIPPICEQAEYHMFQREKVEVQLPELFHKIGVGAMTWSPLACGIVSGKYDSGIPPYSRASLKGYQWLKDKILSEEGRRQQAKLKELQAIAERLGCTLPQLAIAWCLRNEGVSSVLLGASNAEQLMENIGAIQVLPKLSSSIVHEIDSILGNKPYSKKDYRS

[5] = target: Voltage-gated potassium channel subunit beta-2 (Rattus norvegicus) (UniProt P62483); test: enhancers of rat Kvbeta2 NADPH turnover – biochemical, NADPH fluorescence, primary screen (AID 623;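 active means NADPH fluorescence slope more negative than the mean of all samples by about 3 SD, 99.7% confidence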;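 further: fluorescence intensity change per second fitted from 20 to 320 s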); settings: Recombinant KvBeta, NADPH fluorescence decrease slope, 10 min; at 10 µM; stronger effect = lower value
[6] = target: Muscarinic acetylcholine receptor M4 (Homo sapiens) (UniProt P08173); test: M4-linked GIRK flux change, two-sided – cell-based, HEK293 M4/GIRK, thallium flux, BTC-AM, M4 allosteric agonist project, primary screen (AID 625;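 active means fluorescence slope after compound addition differing from the mean of all tested samples at 99.7% confidence, mostly higher but some lower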;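 further: thallium influx through GIRK channels coupled to M4 in HEK293 cells with BTC-AM dye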); settings: at 10 µM, actives lie on both sides
Sequence of Muscarinic acetylcholine receptor M4 (Homo sapiens) (P08173 whole entry, looked up): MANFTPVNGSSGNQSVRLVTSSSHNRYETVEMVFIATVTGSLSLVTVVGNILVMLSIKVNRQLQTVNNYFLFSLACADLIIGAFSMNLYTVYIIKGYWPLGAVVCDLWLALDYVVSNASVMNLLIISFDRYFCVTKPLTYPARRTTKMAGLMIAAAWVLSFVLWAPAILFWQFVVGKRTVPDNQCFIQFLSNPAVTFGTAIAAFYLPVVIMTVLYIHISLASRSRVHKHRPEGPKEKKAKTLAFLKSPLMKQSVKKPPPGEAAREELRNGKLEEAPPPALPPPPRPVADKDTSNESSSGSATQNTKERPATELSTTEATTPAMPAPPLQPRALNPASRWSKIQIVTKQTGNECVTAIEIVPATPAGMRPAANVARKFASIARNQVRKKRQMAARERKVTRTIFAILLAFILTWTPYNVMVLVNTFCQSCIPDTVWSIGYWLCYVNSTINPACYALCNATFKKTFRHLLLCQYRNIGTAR
Summary of the method: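 Material: HEK293 cells with M4 receptor and GIRK channels; Times: cells overnight at 37 °C, BTC-AM loading 1 h, reads 2 min total; Technique: kinetic BTC-AM fluorescence sampled at 1 Hz, 10 s pre-addition baseline; Read-out basis: slope over 15–24 s of trace normalized to starting intensity; Controls: carbachol positive, DMSO negative.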

[7] = blockers of RIG-like receptor reporter activation – cell-based, Sendai virus stimulus, luciferase, 10K MLSCN set, TLR/RLR signaling modifier project, primary screen (AID 602276;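 active means inhibition at or above 50% at 10 µM; inactive means inhibition below 50%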;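 further: firefly luciferase from ISG56 promoter only with Renilla not read in this screen; 0% = Sendai virus plus DMSO and 100% = medium plus DMSO without virus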); settings: HEK293 RL24 IRF3 luciferase reporter, at 10 µM, stronger effect = higher value
[8] = TLR3 IRF3 reporter activation blockers – cell-based, poly I:C stimulus, luciferase, 10K MLSCN set, primary screen (AID 602277;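 active means inhibition of the reporter signal at or above 50%; inactive means inhibition below 50%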); settings: HEK293-TLR3 RL24 IRF3 luciferase reporter, at 10 µM, stronger effect = higher value

| Structure (SMILES) | cell count [1] | inhibition [1] | inhibition of aggregation [2] | nuclei count [2] [%] | inhibition [3] | nuclei count [3] [%] | fluorescence slope [4] | NADPH fluorescence slope [5] | fluorescence slope [6] | inhibition [7] | inhibition [8] |
| --- | --- | --- | --- | --- | --- | --- | --- | --- | --- | --- | --- |
| O=C(NCCc1cccc(Cl)c1)c1cccnc1 | 341 | -8% (inactive) | -14.1% (inactive) | 95.5 | -194% (inactive) | 119 | -0.562 (inactive) | -1.7e-05 (inactive) | 0.00601 (inactive) | -14.6% (inactive) | -52% (inactive) |
| CCOCC(=O)Nc1nc2ccc(OC)cc2s1 | 411 | 2.9% (inactive) | -11.8% (inactive) | 102 | -85.2% (inactive) | 127 | -0.522 (inactive) | -0.000124 (inactive) | 0.00427 (inactive) | -34.1% (inactive) | -111% (inactive) |
| Cc1ccc(NCc2nnc(SCC(=O)NCc3ccco3)n2CC2CCCO2)cc1Cl (stereo not drawn) | 331 | -11.8% (inactive) | 13.3% (inactive) | 80.1 | 4.6% (inactive) | 106 | -0.505 (inactive) | 2.3e-05 (inactive) | 0.00472 (inactive) | -1.38% (inactive) | -3.61% (inactive) |
| CCSc1nc(-c2ccc(OC)cc2)ccc1C#N | 380 | 1.5% (inactive) | -5.1% (inactive) | 72.9 | -44.4% (inactive) | 101 | -0.551 (inactive) | -1.9e-05 (inactive) | 0.00795 (inactive) | 9.36% (inactive) | 7.27% (inactive) |
| COc1cc(-c2c(C#N)c(N)nc3c2CCCC3)cc(OC)c1OC | 620 | -8.6% (inactive) | 0.1% (inactive) | 101 | -110% (inactive) | 121 | -0.534 (inactive) | -6.8e-05 (inactive) | 0.0058 (inactive) | 20% (inactive) | 26.4% (inactive) |
| CC(c1nnc(SCC(=O)Nc2sccc2C#N)n1-c1ccc(Cl)cc1)N(C)C (stereo not drawn) | 539 | -20.1% (inactive) | 2% (inactive) | 101 | -28.9% (inactive) | 143 | -0.463 (inactive) | -2.7e-05 (inactive) | 0.00514 (inactive) | 17.6% (inactive) | 25.1% (inactive) |
| Cn1c(=O)c2ncn(CC(=O)NCCOc3ccccc3)c2n(C)c1=O | 503 | -4.4% (inactive) | -3.1% (inactive) | 98 | 43% (inactive) | 91.5 | -0.52 (inactive) | 2.9e-06 (inactive) | 0.00467 (inactive) | 18% (inactive) | 14.3% (inactive) |
| CS(=O)(=O)N(CC(=O)N1CCCCCC1)c1ccccc1 | 324 | -0.2% (inactive) | 1.9% (inactive) | 82.8 | -11.6% (inactive) | 106 | -0.452 (inactive) | -3.4e-05 (inactive) | 0.00505 (inactive) | 11.4% (inactive) | 8.59% (inactive) |
